Data set [1] can be described thus: (§1) Cytotoxicity against C57BL/6N mouse primary hepatocytes assessed as cell viability at 20 uM after 24 hrs by CCK8 assay. It is filed as cell-based, Hepatocyte. As to conditions: C57BL/6N, primary hepatocytes, read-out: Activity. In short, it runs like this:
(§2)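 Hepatocytes were isolated by portal-vein perfusion and Percoll gradient from 10-week male C57BL/6N mice. Cells were seeded at 1×10^4/well and exposed to 20 μM compound in cell plating reagent for 24 h. CCK-8 was then added for 2 h at 37 °C and absorbance read at 450 nm. Three independent experiments, each in triplicate.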
(In general: Tetrazolium assays rely on reduction of a dye to a coloured formazan, in cell work by metabolically active cells.)

The target of data set [2] is T1, Glucagon receptor (Homo sapiens, UniProt P47871). Nature of the data set: Antagonist activity at human glucagon receptor expressed in CHO-K1 GCGR Gs cells assessed as inhibition of glucagon-induced cAMP accumulation at 10 uM pre-incubated for 10 mins before glucagon and forskolin addition and further incubated for 30 mins by luminescence-based assay. The class given is functional, cell-based. To be noted: in the assay text read “pre-incubated for 15 mins” for “pre-incubated for 10 mins”. In short, it runs like this:
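CHO-K1 GCGR Gs cells were seeded at 1×10^4/well. The next day they were pre-treated with compound at 10 μM in PBS for 15 min at 37 °C, 5% CO₂. Then 0.1 nM glucagon plus 10 μM forskolin was added for a further 30 min. cAMP was read by HitHunter enzyme-complementation luminescence. Three independent experiments.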
On the technique in general: Changes in cAMP serve as a functional read-out for many G protein-coupled receptors.

The target in data set [3] is T1, Glucagon receptor. The data set can be described thus: Antagonist activity at human glucagon receptor expressed in CHO-K1 GCGR Gs cells assessed as inhibition of glucagon-induced cAMP accumulation pre-incubated for 10 mins before glucagon and forskolin addition and further incubated for 30 mins by luminescence-based assay. To be noted: in the assay text read “pre-incubated for 15 mins” for “pre-incubated for 10 mins”. The class given is functional, cell-based. In outline:
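Glucagon-receptor CHO-K1 GCGR Gs cells (1×10^4/well, plated the day before) were exposed to compound at 0.0001–100 μM in PBS for 15 min at 37 °C. Cells were then stimulated with 0.1 nM glucagon and 10 μM forskolin for 30 min. cAMP was measured by HitHunter luminescence. IC50 was fitted from three independent determinations.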

Data set [4] concerns Hepatocyte. Nature of the data set: Inhibition of glucagon-induced glucose production in C57BL/6N mouse primary hepatocytes grown under gluconeogenic medium at 20 uM after 30 mins by glucose assay reagent-based glucose oxidase method. The class given is functional. To be noted: 0.5 h. In outline: (§3)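 Primary mouse hepatocytes were plated at 2.5×10^5/well. After 24 h they were washed and held 3 h in glucose-free DMEM. Compound (20 μM screen, or 1–100 μM series) was then added with 20 mM sodium lactate, 2 mM sodium pyruvate and 10 nM glucagon. Medium glucose was assayed by kit after 30 min and normalized to cellular protein. Five independent experiments, each in triplicate.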

In data set [5] the test system is Hepatocyte. Nature of the data set: Inhibition of glucagon-induced glucose production in C57BL/6N mouse primary hepatocytes grown under gluconeogenic medium after 30 mins by glucose assay reagent-based glucose oxidase method. It is filed as functional, cell-based. In outline:
as §3

For data set [6], the system named is Hepatocyte. The description is as §1. It is filed as cell-based. As to conditions: hepatocytes, 24 h, 20 µM. In outline: as §2
Data set [7] relates to Hepatocyte. Nature of the data set: Inhibition of glucagon-induced glucose production in C57BL/6N mouse primary hepatocytes grown under gluconeogenic medium at 20 uM after 3 hrs by glucose assay reagent-based glucose oxidase method. It is filed as functional, cell-based. In outline:
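Mouse primary hepatocytes in glucose-free DMEM were given 20 μM compound for 3 h with 10 nM glucagon, 2 mM sodium pyruvate and 20 mM sodium lactate. Medium glucose was measured by glucose assay kit 30 min after glucagon. Three independent experiments.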

The subject of data set [8] is Mus musculus. Nature of the data set: Antihyperglycemic activity in db/db mouse assessed as reduction in blood glucose level at 50 mg/kg, po administered once per day for 4 weeks and measured after 12 hrs fasting. The class given is functional, organism-based. In short, it runs like this:
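Male db/db mice were obtained at 6 weeks; only animals with blood glucose over 400 mg/dL were used. They were dosed 50 mg/kg by oral intubation once daily for 4 weeks, in 9% cremophore with 10% DMSO in sterile water. Fasting blood glucose was read by glucometer after a 12 h fast at week 4. n=7/group.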

For data set [9], the system named is Mus musculus. The data set can be described thus: Antihyperglycemic activity in db/db mouse assessed pretreated at 50 mg/kg, po administered via intubation once per day for 4 weeks followed by fasting for 5 hrs before second administration at 50 mg/kg via oral gavage and subsequent glucagon challenge after 1 hr and measured durimng 15 to 60 mins post glucagon injection. The class given is functional, organism-based. In short, it runs like this: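 Diabetic db/db mice were dosed orally at 50 mg/kg daily for 4 weeks (vehicle 9% cremophore/10% DMSO in sterile water). They were then fasted 5 h and re-dosed 50 mg/kg by gavage. After 1 h they received glucagon 15 μg/kg i.p. Blood glucose was measured at 15, 30, 45 and 60 min. n=4–6/group.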

Data set [10] has as its system Hepatocyte. Nature of the data set: Inhibition of glucagon-induced glucose production in C57BL/6N mouse primary hepatocytes grown under gluconeogenic medium at 10 uM after 30 mins by glucose assay reagent-based glucose oxidase method. It is filed as functional, cell-based. In short, it runs like this:
as §3

Activity calls are given as the source filed them. The calls are words filed in the database; no cut-off is given here.

Results on 16 molecules are retold here after ChEMBL document CHEMBL4261626, “Design, synthesis, and effects of novel phenylpyrimidines as glucagon receptor antagonists” (Bioorg Med Chem, 2018).

By inhibition is commonly meant the change of the read-out against control, counted positive when it falls. The IC50 is the point on the concentration scale where inhibition reaches its midpoint.

T1 sequence (P47871 whole entry): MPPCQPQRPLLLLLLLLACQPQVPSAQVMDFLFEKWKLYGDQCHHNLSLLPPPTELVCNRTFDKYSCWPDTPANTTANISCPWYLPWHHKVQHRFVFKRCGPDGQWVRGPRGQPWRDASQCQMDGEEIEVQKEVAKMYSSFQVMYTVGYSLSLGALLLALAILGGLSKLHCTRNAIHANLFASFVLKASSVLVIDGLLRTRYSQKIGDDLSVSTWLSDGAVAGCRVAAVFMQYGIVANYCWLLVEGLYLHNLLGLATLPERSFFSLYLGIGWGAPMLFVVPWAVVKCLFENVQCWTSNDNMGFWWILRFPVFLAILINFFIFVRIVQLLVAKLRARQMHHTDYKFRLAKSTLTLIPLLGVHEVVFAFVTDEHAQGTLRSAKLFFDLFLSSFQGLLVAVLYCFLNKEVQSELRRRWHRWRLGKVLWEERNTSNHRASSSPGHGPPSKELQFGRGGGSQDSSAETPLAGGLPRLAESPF

On to `CCCCC(Oc1ncc(-c2ccccc2Cl)cn1)c1ccc(C(=O)NCCC(=O)O)cc1` (configuration not stated), for which the viability at 24 h, 20 µM in data set [1] is over 80%. Moreover, on Glucagon receptor [2], the inhibition was over 60%.

For the molecule `CCCCC(Oc1ncc(-c2ccc(CC)cc2)cn1)c1ccc(C(=O)NCCC(=O)O)cc1` (configuration not stated), in [1], the viability at 24 h, 20 µM was over 80%. Further, at Glucagon receptor [2], the inhibition is over 60%. Moreover, the IC50 on Glucagon receptor [3] was found to be 17.7 µM. In the data set with Hepatocyte [4], the inhibition at 20 µM was over 60%.

Regarding `CCCCC(Oc1ncc(-c2cccc(Cl)c2)cn1)c1ccc(C(=O)NCCC(=O)O)cc1` (configuration not stated), in [1], the viability at 24 h, 20 µM was over 80%. The inhibition at Glucagon receptor [2] is over 60%.

Turning to `CCCCC(Oc1ncc(-c2ccc(Oc3ccccc3)cc2)cn1)c1ccc(C(=O)NCCC(=O)O)cc1` (configuration not stated), the viability at 24 h, 20 µM in data set [1] was over 80%. Moreover, the inhibition on Glucagon receptor [2] was over 60%. Moreover, the IC50 at Glucagon receptor [3] was determined as 8.2 µM. This molecule also had an inhibition at 20 µM with Hepatocyte [4] of over 60%.

Consider `CCCCC(Oc1ncc(-c2cc(Cl)cc(Cl)c2)cn1)c1ccc(C(=O)NCCC(=O)O)cc1` (configuration not stated), for which the viability at 24 h, 20 µM in data set [1] is over 80%. Moreover, the inhibition at Glucagon receptor [2] was over 60%; in the data set with Hepatocyte [5], “Dose-dependent effect”. In addition, the IC50 on Glucagon receptor [3] worked out at 6.9 µM. Also, the inhibition at 20 µM in the data set with Hepatocyte [4] is over 60%.

Consider `CCCC[C@H](Oc1ncc(-c2ccccc2)cn1)c1ccc(C(=O)NCCC(=O)O)cc1`, for which the Activity entry in the data set with Hepatocyte [6] is given as “Toxic”. For the same molecule, the IC50 at Glucagon receptor [3] was 8.5 µM. In the data set on Hepatocyte [7], the inhibition result is “Active”. In addition, the result in the data set on Mus musculus [8] and with Mus musculus [9] was Active.

Take `CCCC[C@@H](Oc1ncc(-c2ccc(C(C)(C)C)cc2)cn1)c1ccc(C(=O)NCCC(=O)O)cc1`: the Activity entry in the data set on Hepatocyte [6] is on record as “Toxic”. Moreover, the inhibition entry with Hepatocyte [7] is “inactive”.

For the molecule `CCCCC(Oc1ncc(-c2ccccc2)cn1)c1ccc(C(=O)NCCC(=O)O)cc1` (configuration not stated), the viability at 24 h, 20 µM in [1] was over 80%. Also, the inhibition at Glucagon receptor [2] is over 60%; in the data set on Hepatocyte [5], “Dose-dependent effect”. Further, the IC50 on Glucagon receptor [3] was determined as 4.1 µM. This molecule also registered an inhibition at 20 µM with Hepatocyte [4] of over 60%. For the same molecule, in the data set with Hepatocyte [10], the inhibition entry was “Active”.

For the molecule `CCC(CC)C(=O)Nc1sc2c(c1C#N)CCC(C(C)(C)CC)C2` (configuration not stated), in data set [1], the viability at 24 h, 20 µM was over 80%. The inhibition on Glucagon receptor [2] is over 60%.

For the molecule `CCCCC(Oc1ncc(-c2ccc(C(F)(F)F)cc2)cn1)c1ccc(C(=O)NCCC(=O)O)cc1` (configuration not stated), in [1], the viability at 24 h, 20 µM is over 80%. Further, the inhibition at Glucagon receptor [2] is over 60%.

Take `CCCCC(Oc1ncc(-c2ccc(C(F)(F)F)cc2F)cn1)c1ccc(C(=O)NCCC(=O)O)cc1` (configuration not stated): the viability at 24 h, 20 µM in [1] was over 80%. Also, on Glucagon receptor [2], the inhibition is over 60%.

Turning to `CCCCC(Oc1ncc(-c2ccc(Cl)cc2)cn1)c1ccc(C(=O)NCCC(=O)O)cc1` (configuration not stated), in [1], the viability at 24 h, 20 µM was over 80%. Further, the inhibition at Glucagon receptor [2] is over 60%.

As for `CCCCC(Oc1ncc(-c2ccc(C(C)(C)C)cc2)cn1)c1ccc(C(=O)NCCC(=O)O)cc1` (configuration not stated), the viability at 24 h, 20 µM in data set [1] is over 80%. Further, the inhibition on Glucagon receptor [2] was over 60%; in the data set on Hepatocyte [5], “Dose-dependent effect”. The IC50 on Glucagon receptor [3] was determined as 6 µM. In addition, the inhibition at 20 µM in the data set with Hepatocyte [4] is over 60%. Further, in the data set with Hepatocyte [10], the inhibition entry was “Active”.

As for `CCCC[C@@H](Oc1ncc(-c2ccccc2)cn1)c1ccc(C(=O)NCCC(=O)O)cc1`, the Activity entry with Hepatocyte [6] is reported as “Non-Toxic”. In addition, at Glucagon receptor [3], the IC50 turned out to be 9.3 µM. The inhibition result in the data set on Hepatocyte [7] was “Active”. In addition, the result in the data set with Mus musculus [8] and in the data set with Mus musculus [9] was Active.

In the case of `CCCC[C@H](Oc1ncc(-c2ccc(C(C)(C)C)cc2)cn1)c1ccc(C(=O)NCCC(=O)O)cc1`, the Activity result in the data set with Hepatocyte [6] is recorded as “Toxic”. Also, the inhibition entry in the data set with Hepatocyte [7] was “inactive”.

In the case of `Cc1cc(O[C@@H](CCC(F)(F)F)c2ccc(C(=O)NCCC(=O)O)cc2)cc(C)c1-c1ccc(C(C)(C)C)cc1`, the outcome with Mus musculus [8] was inactive.
